# Source: ChEMBL document CHEMBL4725448, “Substituted Azabicyclo[2.2.1]heptanes as Selective Orexin-1 Antagonists: Discovery of JNJ-54717793” (ACS Med Chem Lett, 2020)
# Columns and labels:
# [1] = target: T1, Orexin receptor type 2 (Homo sapiens, UniProt O43614); assay: Binding affinity to human OX2R
# T1 sequence (O43614 whole entry): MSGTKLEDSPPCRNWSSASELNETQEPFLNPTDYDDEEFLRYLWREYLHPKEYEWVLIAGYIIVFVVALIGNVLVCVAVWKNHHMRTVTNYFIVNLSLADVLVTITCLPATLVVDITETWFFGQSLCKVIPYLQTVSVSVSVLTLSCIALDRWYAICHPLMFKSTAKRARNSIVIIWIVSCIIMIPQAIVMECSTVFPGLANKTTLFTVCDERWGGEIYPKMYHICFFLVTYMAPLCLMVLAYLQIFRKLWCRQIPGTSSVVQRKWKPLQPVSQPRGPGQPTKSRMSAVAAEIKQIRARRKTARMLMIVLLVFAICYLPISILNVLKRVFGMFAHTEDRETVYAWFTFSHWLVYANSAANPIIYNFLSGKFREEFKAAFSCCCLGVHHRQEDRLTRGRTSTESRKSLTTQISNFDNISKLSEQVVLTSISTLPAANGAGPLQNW
# [2] = Stability in rat liver microsomes assessed as extraction ratio; type: ADME, Microsome; details: read-out: ERH
# Outline: (§1)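 Metabolic stability in human or rat liver microsomes, expressed as extraction ratios.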
# [3] = target: T2, Orexin/Hypocretin receptor type 1 (Homo sapiens, UniProt O43613); assay: Binding affinity to human […]
# T2 sequence (O43613 whole entry): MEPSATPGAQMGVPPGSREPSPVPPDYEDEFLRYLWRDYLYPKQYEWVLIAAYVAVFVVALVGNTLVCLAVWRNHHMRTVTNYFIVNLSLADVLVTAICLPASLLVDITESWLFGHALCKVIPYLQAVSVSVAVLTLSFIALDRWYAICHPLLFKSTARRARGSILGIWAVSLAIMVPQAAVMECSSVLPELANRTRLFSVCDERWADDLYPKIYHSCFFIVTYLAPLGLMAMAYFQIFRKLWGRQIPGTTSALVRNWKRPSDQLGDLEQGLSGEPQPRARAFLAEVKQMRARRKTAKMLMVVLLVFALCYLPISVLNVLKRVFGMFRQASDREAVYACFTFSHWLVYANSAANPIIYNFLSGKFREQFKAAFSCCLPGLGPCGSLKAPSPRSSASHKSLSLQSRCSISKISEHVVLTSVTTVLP
# [4] = Stability in human liver microsomes assessed as extraction ratio; type: ADME, Microsome; details: read-out: ERH; outline: as §1
# [5] = Drug concentration in Sprague-Dawley rat brain at 30 mg/kg, po after 0.5 hrs by LC-MS/MS analysis; type: ADME, organism-based; details: read-out: Ct
# Outline: (§2)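 Brain and plasma levels (ng/mL) sampled 0.5 h after oral dosing at 10 or 30 mg/kg, alongside the ex vivo tenia tecta occupancy study.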
# [6] = Drug concentration in Sprague-Dawley rat plasma at 30 mg/kg, po after 0.5 hrs by LC-MS/MS analysis; type: ADME, organism-based; outline: as §2
# [7] = Ex vivo receptor occupancy at OX1R in Sprague-Dawley rat brain tenia tecta using [3H]SB-674042 labelling at 30 mg/kg, po measured after 0.5 hrs by autoradiography; type: functional
# Outline: (§3)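 Ex vivo OX1R binding autoradiography in rat tenia tecta after a 30 mg/kg po dose; percent occupancy read at 0.5 and 2 h.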
# [8] = Ex vivo receptor occupancy at OX1R in Sprague-Dawley rat brain tenia tecta using [3H]SB-674042 labelling at 30 mg/kg, po measured after 2 hrs by autoradiography; type: functional; outline: as §3
# [9] = Ex vivo receptor occupancy at OX1R in Sprague-Dawley rat brain tenia tecta using [3H]SB-674042 labelling at 10 mg/kg, po measured after 6 hrs by autoradiography; type: functional
# Outline: (§4)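 Rats received a single oral dose, and OX1R occupancy was measured by ex vivo binding autoradiography in brain tenia tecta sections at 0.5, 2 and 6 h after dosing. Occupancy is expressed as percent. Brain and plasma drug levels (ng/mL) were also sampled at the 0.5 h time point.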
# [10] = Drug concentration in Sprague-Dawley rat plasma at 10 mg/kg, po after 0.5 hrs by LC-MS/MS analysis; type: ADME, organism-based; outline: as §2
# [11] = Drug concentration in Sprague-Dawley rat brain at 10 mg/kg, po after 0.5 hrs by LC-MS/MS analysis; type: ADME, organism-based; details: read-out: Ct; outline: as §2
# [12] = Ex vivo receptor occupancy at OX1R in Sprague-Dawley rat brain tenia tecta using [3H]SB-674042 labelling at 10 mg/kg, po measured after 0.5 hrs by autoradiography; type: functional; outline: as §4
# [13] = Ex vivo receptor occupancy at OX1R in Sprague-Dawley rat brain tenia tecta using [3H]SB-674042 labelling at 10 mg/kg, po measured after 2 hrs by autoradiography; type: functional; outline: as §4
# [14] = Permeability across apical to basolateral side in MDCK cells; type: ADME, cell-based, Canis lupus familiaris; details: dog
# [15] = Protein binding in human plasma assessed as free fraction; type: ADME, cell-free
# [16] = target: T3, PXR (NR1I2) (Homo sapiens, UniProt O75469); assay: Induction of human PXR at 10 uM relative to control; type: ADME; details: read-out: Activity
# T3 sequence (O75469 whole entry): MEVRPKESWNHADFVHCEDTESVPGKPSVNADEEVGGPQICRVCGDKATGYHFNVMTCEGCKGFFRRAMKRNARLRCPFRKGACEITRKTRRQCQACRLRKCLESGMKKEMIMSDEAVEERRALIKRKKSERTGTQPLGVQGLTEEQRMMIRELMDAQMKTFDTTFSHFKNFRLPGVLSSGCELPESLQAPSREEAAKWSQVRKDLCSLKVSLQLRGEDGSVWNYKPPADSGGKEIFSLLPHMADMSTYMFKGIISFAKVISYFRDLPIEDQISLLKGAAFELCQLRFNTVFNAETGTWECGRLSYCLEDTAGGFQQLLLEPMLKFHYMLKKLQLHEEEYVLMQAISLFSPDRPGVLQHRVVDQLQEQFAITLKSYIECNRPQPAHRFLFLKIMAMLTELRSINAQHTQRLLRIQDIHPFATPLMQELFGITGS
# Outline: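 Human PXR activation as an indirect measure of CYP3A4 induction, at 10 μM, expressed as % of rifampicin control activation.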
# [17] = Permeability across basolateral to apical side in MDCK cells; type: ADME, cell-based, Canis lupus familiaris; details: dog
# [18] = Protein binding in rat plasma assessed as free fraction; type: ADME, cell-free
# [19] = Protein binding in rat brain assessed as free fraction; type: ADME, tissue-based
# [20] = species: Homo sapiens; assay: Selectivity index, ratio of Ki for human OX2R to Ki for human OX1R
# [21] = Ex vivo receptor occupancy at OX1R in po dosed rat tenia tecta after 60 mins; type: functional, organism-based; details: 1 h
Structure (SMILES),Ki [1] [nM],hepatic extraction ratio [2],Ki [3] [nM],hepatic extraction ratio [4],other results
O=C(c1cccc(F)c1-c1ncccn1)N1[C@@H]2CC[C@H]1[C@H](Nc1ncc(C(F)(F)F)cc1Cl)C2,540,0.83,14,0.61,–
Cc1ccc(-n2nccn2)c(C(=O)N2[C@@H]3CC[C@H]2[C@H](COc2ccc(F)cn2)C3)n1,–,–,–,–,concentration at 0.5 h [5]: 313 ng/mL; concentration at 0.5 h [6]: 930 ng/mL; Activity [7]: 50%; Activity [8]: 30%
O=C(c1nccc2[nH]cnc12)N1CCC(F)(F)[C@@H](Oc2ccc3ccccc3n2)C1,–,–,5.2,–,–
O=C(c1ccccc1-n1nccn1)N1C2CCC1C(Nc1cnc(C(F)(F)F)cn1)C2 (racemic),1250,0.55,62,0.36,–
O=C(c1c(F)cccc1-c1ncccn1)N1[C@@H]2CC[C@H]1[C@H](Nc1cnc(C(F)(F)F)cn1)C2,560,–,–,–,Activity [9]: 29%; concentration at 0.5 h [10]: 1600 ng/mL; concentration at 0.5 h [11]: 654 ng/mL; Activity [12]: 51%; Activity [13]: 43%
Cc1ccc(-n2nccn2)c(C(=O)N2C3CCC2C(Nc2ccc(C(F)(F)F)cn2)C3)n1 (racemic),–,> 0.92,75,0.93,–
Cc1ccc(-n2nccn2)c(C(=O)N2C3CCC2C(COc2ccc(F)cn2)C3)c1 (racemic),72,–,–,–,concentration at 0.5 h [5]: 16 ng/mL; concentration at 0.5 h [6]: 55 ng/mL; Activity [7]: 49%; Activity [8]: 43%
O=C(c1ccccc1-c1cccs1)N1C2CCC1C(COc1ccc(F)cn1)C2 (racemic),13,> 0.92,–,> 0.95,–
O=C(c1ccccc1-n1nccn1)N1C2CCC1C(Nc1ccc(C(F)(F)F)cn1)C2 (racemic),1400,0.87,52,0.69,–
O=C(c1ccccc1-n1nccn1)N1C2CCC1C(Nc1ncc(C(F)(F)F)cn1)C2 (racemic),–,–,180,–,–
O=C(c1cccc(F)c1-c1ncccn1)N1C2CCC1C(Oc1ccc(C(F)(F)F)cn1)C2 (racemic),> 10000,–,130,–,–
O=C(c1cccc(F)c1-c1ncccn1)N1[C@@H]2CC[C@H]1[C@H](Nc1ccc(C(F)(F)F)cn1)C2,–,0.82,–,0.75,Activity [9]: 21%; concentration at 0.5 h [10]: 586 ng/mL; concentration at 0.5 h [11]: 72 ng/mL; Activity [12]: 70%; Activity [13]: 69%
O=C(c1ccc(F)cc1-c1ncccn1)N1[C@@H]2CC[C@H]1[C@H](Nc1cnc(C(F)(F)F)cn1)C2,1700,0.76,61,0.81,concentration at 0.5 h [5]: 37 ng/mL; concentration at 0.5 h [6]: 257 ng/mL; Activity [7]: 75%; Activity [8]: 17%
O=C(c1cc(F)ccc1-c1ncccn1)N1C2CCC1C(COc1ccc(F)cn1)C2 (racemic),160,0.76,41,0.81,–
O=C(c1ccccc1-c1ncccn1)N1[C@@H]2CC[C@H]1[C@H](Nc1cnc(C(F)(F)F)cn1)C2,520,0.38,19,< 0.3,Activity [9]: 48%; Papp A→B [14]: 1.1 ×10⁻⁶ cm/s; fraction unbound [15]: 0.15; concentration at 0.5 h [10]: 1480 ng/mL; concentration at 0.5 h [11]: 296 ng/mL; activity at 10 µM [16]: 18%; Activity [12]: 77%; Papp B→A [17]: 68 ×10⁻⁶ cm/s; fraction unbound [18]: 0.214; Activity [13]: 83%; fraction unbound [19]: 0.067
Cc1ccc(-n2nccn2)c(C(=O)N2[C@@H]3CC[C@H]2[C@H](COc2ccccn2)C3)n1,–,–,–,–,concentration at 0.5 h [5]: 8 ng/mL; concentration at 0.5 h [6]: 118 ng/mL; Activity [7]: 50%; Activity [8]: 20%
O=C(c1cccc(F)c1-c1ncccn1)N1C2CCC1C(Oc1cnc(C(F)(F)F)cn1)C2 (racemic),5500,–,100,–,–
Cc1ccc(-c2ncccn2)c(C(=O)N2[C@@H]3CC[C@H]2[C@H](COc2ccccn2)C3)n1,230,0.82,19,0.61,–
O=C(c1cc(F)ccc1-n1nccn1)N1C2CCC1C(COc1ccc(F)cn1)C2 (racemic),200,0.8,59,0.81,–
O=C(c1ccccc1-n1nccn1)N1[C@@H]2CC[C@H]1[C@H](Nc1cnc(C(F)(F)F)cn1)C2,770,0.31,30,< 0.3,–
O=C(c1cc(F)ccc1-c1ncccn1)N1[C@@H]2CC[C@H]1[C@H](Nc1cnc(C(F)(F)F)cn1)C2,730,–,65,–,–
O=C(c1cccn2ccnc12)N1CCC(F)(F)[C@@H](Oc2ccc3ccccc3n2)C1,1010,–,1.8,–,–
COc1ccc(C[C@H]2c3cc(OC)c(OC)cc3CCN2[C@@H](C(=O)NC(C)C)c2ccccc2)cc1OC,–,–,6,–,–
Cc1ccc(-n2nccn2)c(C(=O)N2C3CCC2C(COc2ccc(C(F)(F)F)cn2)C3)n1 (racemic),420,–,500,–,–
O=C(c1ccccc1-n1nccn1)N1C2CCC1C(Oc1ccc(C(F)(F)F)cn1)C2 (racemic),2700,–,130,–,–
Cc1ccc(-c2ncccn2)c(C(=O)N2C3CCC2C(COc2ccc(F)cn2)C3)c1 (racemic),40,0.89,8.7,0.91,–
O=C(c1ccccc1-n1nccn1)N1C2CCC1C(Nc1ccc(Cl)cn1)C2 (racemic),2130,> 0.92,96,0.88,Ratio Ki [20]: 20
O=C(c1cccc(F)c1-c1ncccn1)N1[C@@H]2CC[C@H]1[C@H](Nc1ncc(C(F)(F)F)cc1F)C2,1100,0.8,15,0.49,"Activity [9]: 46%; EC50 [21]: 0.25 µg/mL; ED50 ([21]; po, time 60 min): 4.8 mg/kg; Papp A→B [14]: 7.7 ×10⁻⁶ cm/s; fraction unbound [15]: 0.056; concentration at 0.5 h [10]: 837 ng/mL; concentration at 0.5 h [11]: 539 ng/mL; activity at 10 µM [16]: 39%; Activity [12]: 81%; Papp B→A [17]: 71.3 ×10⁻⁶ cm/s; fraction unbound [18]: 0.064; Activity [13]: 70%; fraction unbound [19]: 0.027"
